Screening results (PubChem BioAssay)
Sampled rows, rich in hits. Any-hit rate of the full collection: about 1.6%.
CFTR F508del cor: CFTR F508del correction in bronchial cells; CFBE cells, YFP halide quenching; stimulated with forskolin plus potentiator P3; % fluorescence drop versus neutral controls; activity (quench increase), % at 7.58 µM; actives 0.36% (n = 350,000);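 active means mean added fluorescence quench of at least 8% versus neutral control, with both replicates also reaching 8%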;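 further: cells transiently co-express mutant CFTR-F508del with the halide-sensitive YFP; corrector assay measuring rescue of mutant channel to the surface after 24 h compound exposure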
DNMT1 block: DNMT1 (human) enzyme inhibition; P26358; DNMT1 molecular beacon, Hinp1I cleavage, fluorescence; inhibition (reported as % activation of signal), % at 10 µM; actives 0.83% (n = 360,000); in the data active means inhibition above about 50%
LMPTP block: LMPTP (human) inhibition; P24666; recombinant LMPTP-A, OMFP fluorogenic substrate, fluorescence intensity; inhibition, % at 20 µM; actives 0.22% (n = 360,000); AID 651560;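 active means compounds that cut the enzyme signal by at least half of the control window in the single-dose screen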
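Test system: LMPTP-A phosphatase enzyme. Amount: LMPTP-A at 0.625 nM final in the reaction. Reagent: OMFP substrate, 400 µM final. Times: 50 min at room temperature. Signal: endpoint fluorescence intensity from OMFP dephosphorylation. Read-out basis: % inhibition. Benchmarks: no-enzyme and uninhibited controls.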
STEP inh: inhibitors of human striatal-enriched phosphatase STEP. inhibition, % at 20 µM. actives 0.25% (n = 360,000). P54829. recombinant STEP, OMFP fluorogenic substrate, fluorescence;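 active means inhibition at 20 µM, scaled per plate between control wells, above about 37%, limit read from the data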
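Assay system: isolated STEP enzyme / Timing: 20 min at room temperature, dark / Doses: 20 µM, 1% DMSO / Technique: fluorescence intensity, excitation 480 nm, emission 540 nm / Reagent: fluorogenic phosphatase substrate OMFP at 25 µM final / Measure: percent inhibition scaled to no-enzyme and uninhibited-enzyme controls, plate-pattern corrected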
Scp1 inh: Scp-1 (human) phosphatase inhibition; inhibition, % at 20 µM; actives 0.88% (n = 340,000); AID 493091; Q9GZU7; Recombinant Scp1, phosphopeptide, malachite green phosphate absorbance;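 active means inhibition above about 50% at 20 µM, limit read from the data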
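Material – SCP-1 phosphatase catalytic domain, residues 76-261 · Buffer or medium – Acidic Tris acetate buffer with magnesium and detergent · Also added – Phospho 17-mer peptide substrate · Compound – single 20 µM dose, 1% DMSO · Times – 45 min room-temperature reaction, 5 min colour, 30 min stabiliser · Technique – Phosphate-binding colour reagent, absorbance read at 630 nm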
SUMO1 PPI mod: SUMO1-SIM interaction modulation | P63165 | SUMO1 binding to a labelled peptide, TR-FRET, 1 h | inhibition, % at 20 µM | actives 0.33% (n = 360,000); in the data active means inhibition above about 37%
Of the large screens only hits and unclear results are named; the others gave an inactive call.

CC(CCCN1CCCC1)Nc1ccnc2cc(Cl)ccc12 (stereo unspecified)	LMPTP block 76.2
CC(C)N1CCc2c(sc(NC(=S)NC(=O)c3ccccc3)c2C#N)C1	none (no result: CFTR F508del cor)
CC(=O)Nc1ccc2cc3ccc(NC(C)=O)cc3nc2c1	CFTR F508del cor 10.0
COc1cccc2c1C(=O)c1c(O)c3c(c(O)c1C2=O)C[C@@](O)(C(=O)CO)C[C@@H]3O[C@H]1C[C@H](N)[C@H](O)[C@H](C)O1	CFTR F508del cor 31.1
CCCNC(=O)C[C@H]1CC[C@@H]2[C@@H](COc3ccc(NC(=O)Nc4ccccc4)cc3C(=O)N2C)O1	none (no result: DNMT1 block, LMPTP block, STEP inh, Scp1 inh, SUMO1 PPI mod)
O=c1oc2ccccc2c(N2CCCC2)c1[N+](=O)[O-]	none
Cc1cccc2cc3c(N)c(C#N)sc3nc12	none (no result: CFTR F508del cor)
C[C@@H]1CCCCO[C@@H](CN(C)CC2CCCCC2)[C@H](C)CN([C@H](C)CO)C(=O)c2cc(NS(=O)(=O)c3cccs3)ccc2O1	none (no result: DNMT1 block, LMPTP block, STEP inh, Scp1 inh, SUMO1 PPI mod)
C[C@H]1CN([C@@H](C)CO)C(=O)Cc2cc(NS(C)(=O)=O)ccc2O[C@H]1CN(C)S(C)(=O)=O	none (no result: DNMT1 block, LMPTP block, STEP inh, Scp1 inh, SUMO1 PPI mod)
N#Cc1ccccc1OCCN1C(=O)c2ccccc2C1=O	none (no result: CFTR F508del cor)
COCC(=O)N1C[C@H](C)[C@@H](OC)CN(C)C(=O)c2ccc(NS(C)(=O)=O)cc2OC[C@H]1C	none (no result: DNMT1 block, LMPTP block, STEP inh, Scp1 inh, SUMO1 PPI mod)
C[C@H]1CN([C@@H](C)CO)S(=O)(=O)c2ccc(C#Cc3cccc(F)c3)cc2O[C@H]1CN(C)C(=O)NC1CCCCC1	CFTR F508del cor 11.6 (no result: DNMT1 block, LMPTP block, STEP inh, Scp1 inh, SUMO1 PPI mod)
CC1=NN(c2ccccc2)C(=O)/C1=C\C=C\c1ccccc1	none
COc1ccc(Cl)cc1Nc1nc(-c2sc(NC(=O)C(C)(C)C)nc2C)cs1	CFTR F508del cor 8.7, SUMO1 PPI mod 87.5
CCCNC(=O)[C@H]1[C@H](CO)[C@H]2Cn3c(ccc(-c4ccccc4F)c3=O)[C@H]2N1CCC	none (no result: DNMT1 block, LMPTP block, STEP inh, Scp1 inh, SUMO1 PPI mod)
CCCCCCC(=O)Nc1nc(C)c(-c2csc(Nc3cc(Cl)ccc3C)n2)s1	SUMO1 PPI mod 87.3
C/C(=N\Nc1cc(C)nc(-c2ccccc2)n1)c1cccc([N+](=O)[O-])c1	SUMO1 PPI mod 48.3
Cc1ccccc1-c1nc(CS(=O)(=O)CC(=O)NCc2ccccc2)c(C)o1	CFTR F508del cor 8.8
O=C1C=C(Nc2ccccc2)c2ccccc2C1=O	none
COc1ccc(CCNC(=O)c2cc(-c3ccc(C)c(C)c3O)n[nH]2)cc1OC	SUMO1 PPI mod 36.6 (no result: CFTR F508del cor)
CCCN1CCc2c(sc(NC(=S)NC(=O)c3ccccc3)c2C#N)C1	LMPTP block 58.6
O=C(O)CCN1C(=O)/C(=C/c2cn(-c3ccccc3)nc2-c2cccs2)SC1=S	LMPTP block 80.9, STEP inh 73.9
COCC#Cc1ccc([C@@H]2[C@H](CO)N3C(=O)CN(C(=O)c4cccnc4)C[C@@H]23)cc1	none (no result: DNMT1 block, LMPTP block, STEP inh, Scp1 inh, SUMO1 PPI mod)
CCC(=O)N(C)C[C@@H]1Oc2cc(C3=CCCC3)ccc2S(=O)(=O)N([C@@H](C)CO)C[C@@H]1C	none (no result: DNMT1 block, LMPTP block, STEP inh, Scp1 inh, SUMO1 PPI mod)
C[C@H]1CN([C@@H](C)CO)S(=O)(=O)c2ccc(C#Cc3ccc(F)cc3)cc2O[C@H]1CN(C)C(=O)NC1CCCCC1	CFTR F508del cor 10.1 (no result: DNMT1 block, LMPTP block, STEP inh, Scp1 inh, SUMO1 PPI mod)
CC(C)C[C@H]1CN([C@@H](Cc2ccc(O)cc2)CN2CCC[C@H]2CN2C(=O)C(=O)NC[C@@H]2Cc2ccccc2)C(=O)C(=O)N1CC1CCCCC1	CFTR F508del cor 8.4 (no result: DNMT1 block, STEP inh, Scp1 inh)
Cc1cccc(NS(=O)(=O)c2ccc3c(c2)NC(=O)CC(=O)N3)c1	none
COC(=O)C1=C(C)N(Cc2cccc(C(F)(F)F)c2)C(=NCC2CC2)NC1c1cccc(F)c1 (stereo unspecified)	none (no result: DNMT1 block, LMPTP block, STEP inh, Scp1 inh, SUMO1 PPI mod)
Cc1ccc(S(=O)(=O)N2CCOCC2)cc1NC(=O)CSc1nnc(COc2ccccc2F)n1N	CFTR F508del cor 28.2
COc1cccc2c1C(=O)c1c(O)c3c(c(O)c1C2=O)CC(O)(C(C)=O)CC3OC1CC(N(C)C)C(O)C(C)O1 (stereo unspecified)	CFTR F508del cor 33.9
Brc1cnc2nc(SCc3nc4ccccc4[nH]3)[nH]c2c1	none
Cc1cc(NC(=O)c2ccccc2)nc2c1c(=O)oc1ccccc12	SUMO1 PPI mod 52.1
CCC1SC(=Nc2cccc(C)c2)NC1=O (stereo unspecified)	none
O=C(C[C@@H]1C=C[C@H](NC(=O)c2ccc(F)cc2)[C@H](CO)O1)NCCc1ccncc1	none (no result: DNMT1 block, LMPTP block, STEP inh, Scp1 inh, SUMO1 PPI mod)
